Data from ChEMBL document CHEMBL5107952, “Synthesis of low-molecular weight fucoidan derivatives and their binding abilities to SARS-CoV-2 spike proteins” (RSC Med Chem, 2021).
pIC50, pKi: −log10 of the molar value. The source made the active and inactive calls. The rule behind the calls is not given here.

Experiments:
[1] = target: Spike glycoprotein (Severe acute respiratory syndrome coronavirus 2) (UniProt P0DTC2); assay: Competitive inhibition of biotinylated heparin binding to His-tagged wild type SARS-COV-2 spike protein at 50 uM incubated for 300 sec by biolayer interferometry streptavidin sensor based assay
[2] = target: T1, Spike glycoprotein (Severe acute respiratory syndrome coronavirus 2, UniProt P0DTC2); assay: Competitive inhibition of biotinylated heparin binding to His-tagged wild type SARS-COV-2 spike protein assessed inhibition constant incubated for 300 sec by biolayer interferometry streptavidin sensor based assay
How it was run: (§1)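 Streptavidin BLI sensor tips loaded with biotinylated heparin and exposed to wild-type S protein (1 μM) mixed with test compound (0–500 μM) in TBS (20 mM Tris, pH 7.4, 0.02% BSA). Bound (%) was taken from the BLI response. IC50 came from nonlinear regression, and Ki was derived from IC50 by the Cheng–Prusoff equation.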

[3] = target: T1, Spike glycoprotein; assay: Competitive inhibition of biotinylated heparin binding to His-tagged wild type SARS-COV-2 spike protein incubated for 300 sec by biolayer interferometry streptavidin sensor based assay; how it was run: as §1

Structure (SMILES)	inhibition [1]	pKi [2]	pIC50 [3]
CCCCCCCCO[C@H]1O[C@@H](C)[C@@H](OS(=O)(=O)O)[C@@H](O[C@@H]2O[C@@H](C)[C@@H](OS(=O)(=O)O)[C@@H](O[C@@H]3O[C@@H](C)[C@@H](OS(=O)(=O)O)[C@@H](O[C@@H]4O[C@@H](C)[C@@H](OS(=O)(=O)O)[C@@H](OS(=O)(=O)O)[C@@H]4OS(=O)(=O)O)[C@@H]3OS(=O)(=O)O)[C@@H]2OS(=O)(=O)O)[C@@H]1OS(=O)(=O)O	< 10%		
CCCCCCCCO[C@H]1O[C@@H](C)[C@@H](O[C@@H]2O[C@@H](C)[C@@H](O[C@@H]3O[C@@H](C)[C@@H](O[C@@H]4O[C@@H](C)[C@@H](OS(=O)(=O)O)[C@@H](OS(=O)(=O)O)[C@@H]4OS(=O)(=O)O)[C@@H](OS(=O)(=O)O)[C@@H]3OS(=O)(=O)O)[C@@H](OS(=O)(=O)O)[C@@H]2OS(=O)(=O)O)[C@@H](OS(=O)(=O)O)[C@@H]1OS(=O)(=O)O	Active	5.52	4.06
CCCCCCCCO[C@H]1O[C@@H](C)[C@@H](O[C@@H]2O[C@@H](C)[C@@H](OS(=O)(=O)O)[C@@H](O[C@@H]3O[C@@H](C)[C@@H](O[C@@H]4O[C@@H](C)[C@@H](OS(=O)(=O)O)[C@@H](OS(=O)(=O)O)[C@@H]4OS(=O)(=O)O)[C@@H](OS(=O)(=O)O)[C@@H]3OS(=O)(=O)O)[C@@H]2OS(=O)(=O)O)[C@@H](OS(=O)(=O)O)[C@@H]1OS(=O)(=O)O	Active		
